Screening data as filed in PubChem.
HNF4A DNA FP: change in binding of human HNF4 alpha to DNA; P41235; HNF4a-FITC DNA binding, fluorescence polarization, 1 h; hit rate 0.3% among 360,000; AID 1224865; activity change, % at 10 µM; in the data active means activity change above about 30%, passing the limit was not always enough
Myeloid diff MLP: promotes myeloid progenitor differentiation; ER-HoxA9 myeloid progenitors, lysozyme-GFP differentiation, flow cytometry; calls only at 10 µM; hit rate 1% among 360,000;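 active means normalized GFP-positive differentiation at or above the plate's own cutoff, the solvent-only control mean plus 3 SD; inconclusive means no clear call, values can overlap the other calls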;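 further: cells exposed to compound for four days before flow analysis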
Rpn11 inh: inhibitors of human proteasome Rpn11 | inhibition, % at 20 µM | human 26S proteasome, Ub4-pepOG fluorescence polarization; 20S core pre-blocked with epoxomicin | hit rate 0.59% among 360,000;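 active means inhibition at 20 µM, scaled to each plate's controls, above about 33%, limit read from the data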
Target sequence (O00487 whole entry, looked up): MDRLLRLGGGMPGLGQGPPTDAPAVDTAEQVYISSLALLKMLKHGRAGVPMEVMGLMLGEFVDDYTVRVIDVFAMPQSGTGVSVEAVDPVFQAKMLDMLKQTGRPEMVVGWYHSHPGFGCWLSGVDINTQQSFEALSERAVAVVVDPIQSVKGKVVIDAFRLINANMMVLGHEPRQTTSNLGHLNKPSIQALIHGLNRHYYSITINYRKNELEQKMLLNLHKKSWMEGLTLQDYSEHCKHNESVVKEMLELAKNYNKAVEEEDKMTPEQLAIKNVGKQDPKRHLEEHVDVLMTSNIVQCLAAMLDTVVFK
TPT1 inh: blocks Candida albicans tRNA 2'-phosphotransferase | AID 1962 | inhibition, % at 5 µM | hit rate 0.81% among 300,000 | recombinant caTPT1, FP RNA substrate dephosphorylation;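 active means inhibition above the mean of all tested compounds plus 3 SD, set per screening campaign, cut at about 24% in these data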
CSN inh: blocks human CSN-mediated cullin deneddylation. Q92905. Purified CSN, SCF-Nedd8-OG deneddylation, fluorescence polarization. inhibition, % at 12.5 µM. hit rate 0.38% among 360,000;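 active means pattern-corrected inhibition above about 35%, with an unprinted fluorescence ratio check between 0.5 and 1.5, limit read from the data, passing the limit was not always enough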
Target sequence (Q92905 whole entry, looked up, one chain of several): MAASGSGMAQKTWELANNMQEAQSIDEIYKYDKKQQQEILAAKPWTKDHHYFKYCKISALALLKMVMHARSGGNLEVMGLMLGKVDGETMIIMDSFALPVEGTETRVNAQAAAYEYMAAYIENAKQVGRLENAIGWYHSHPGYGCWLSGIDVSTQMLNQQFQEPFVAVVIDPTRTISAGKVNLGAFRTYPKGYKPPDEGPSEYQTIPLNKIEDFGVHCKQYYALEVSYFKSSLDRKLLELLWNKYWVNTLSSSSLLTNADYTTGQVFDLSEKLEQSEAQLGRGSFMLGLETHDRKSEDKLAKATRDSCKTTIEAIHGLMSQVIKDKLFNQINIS
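Assay system: HEK293T-derived human Csn5 enzyme; quantity: 0.24 nM enzyme; medium: Tris/NaCl/DTT buffer, pH 7.5; also added: substrate SCFSkp2-Nedd8OG, 10 nM; doses: 12.5 µM compound; schedule: 90 min reaction at room temperature; signal: FP; read-out: % inhibition of substrate cleavage by Csn5; benchmarks: substrate-only high control, full reaction low control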
TPT1 inh confirm: TPT1 (C. albicans) inhibition, confirmation | hit rate 74% among 2,400 | inhibition, % at 5 µM | shares compounds with TPT1 inh | recombinant caTPT1, fluorescence polarization, RNase T1 coupled;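 active means inhibition above the primary screen limit, the mean inhibition of all tested compounds plus 3 SD, cut at about 25% in these data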
RNase T1 counter: counter-screen for TPT1 inhibitors: inhibitors of Aspergillus oryzae RNase T1. shares compounds with TPT1 inh. RNase T1 cleavage, fluorescence polarization, 1536-well. inhibition, % at 5 µM. hit rate 83% among 2,400;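 active means inhibition above the solvent-only control well mean plus 3 SD, limit set per screening run, cut at about 23% in these data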;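 further: inhibitors block cleavage so intact labeled substrate keeps polarization high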
Rpn11 confirm: confirmation of human proteasome Rpn11 inhibitors; shares compounds with Rpn11 inh; purified human 26S proteasome, Ub4-pepOG fluorescence polarization; proteasome pretreated with epoxomicin; inhibition, % at 20 µM; hit rate 29% among 1,900
MMP-2 inh: counter-screen for RPN11 inhibitors: inhibition of human MMP-2; shares compounds with Rpn11 inh; recombinant MMP-2, FRET peptide cleavage fluorescence; inhibition, % at 20 µM; hit rate 4% among 1,900;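 further: human MMP-2 activated beforehand with APMA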
Thrombin inh: blocks bovine thrombin, flagging nonselective RPN11 hits. shares compounds with Rpn11 inh. bovine thrombin cleavage of Ub4-pepOG, fluorescence polarization. inhibition, % at 20 µM. hit rate 13% among 1,900;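 active means mean inhibition at least 40% at 20 µM, or signal 3 deviations below plate average, so some actives read negative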
Of the large screens only hits and unclear results are named; the others gave an inactive call (follow-up assays come after a bar, where shown). The list is not random: actives were taken first. Their share in the collection is about 2.3%. Unless noted, no stated cut-off is given here; in the data, active means inhibition above about 40%; inactive means the rest.

Cc1cc(N/N=C/c2ccc([N+](=O)[O-])o2)nc2ccccc12	Myeloid diff MLP active, Rpn11 inh 51, TPT1 inh 49 | TPT1 inh confirm 50 | RNase T1 counter 64 | Rpn11 confirm inactive | MMP-2 inh inactive | Thrombin inh inactive
O=[N+]([O-])c1ccc(N/N=C\c2cccn2-c2ccccc2)nc1	Rpn11 inh 58, TPT1 inh 88 | TPT1 inh confirm 78 | RNase T1 counter 90 | Rpn11 confirm 44 | MMP-2 inh inactive | Thrombin inh inactive
CCCCCCCCN1C(=O)[C@H](CC(=O)NCCCN2CCCC2=O)C[C@@]2(C(=O)OC)CC(C)(C)CC=C12	none (no result: Rpn11 inh, TPT1 inh)
COc1ccc(/C=C2\Oc3cc(OCC(=O)N4CCC[C@H]4CO)ccc3C2=O)c(OC)c1	Rpn11 inh 75, TPT1 inh 65 | TPT1 inh confirm 85 | RNase T1 counter 93 | Rpn11 confirm 73 | MMP-2 inh inactive | Thrombin inh 62
CCC1=[N+](CC(=O)c2ccc(C)cc2)CCn2cccc21	Rpn11 inh 75, TPT1 inh 61 | TPT1 inh confirm inactive | RNase T1 counter inactive | Rpn11 confirm inactive | MMP-2 inh inactive | Thrombin inh inactive
C=C(C)COC(=O)C1CC2OC2CC1C(=O)OCC(=C)C (stereo not drawn)	none (no result: TPT1 inh)
CCN1C(=O)/C(=C/C=C2/CCCN2C)OC1=S	HNF4A DNA FP 88, Rpn11 inh 76, TPT1 inh 78 | TPT1 inh confirm 106 | RNase T1 counter 116 | Rpn11 confirm 43 | MMP-2 inh inactive | Thrombin inh 54
N#Cc1c(-c2cccs2)nc(SCC(=O)c2cccs2)[nH]c1=O	Rpn11 inh 47, TPT1 inh 40 | TPT1 inh confirm inactive | RNase T1 counter 30 | Rpn11 confirm 68 | MMP-2 inh inactive | Thrombin inh 44
CN(C)/C=C/C(=O)c1ccc(Br)cc1	none
O=C(NC(c1ccc(-c2ccccc2)cc1)c1cnccn1)C1CCN(Cc2ccc3c(c2)OCO3)CC1 (stereo not drawn)	none (no result: TPT1 inh)
Cc1cc(C)c2nc(NNC(=O)c3cc(=O)c4ccccc4o3)sc2c1	Rpn11 inh 47, TPT1 inh 25 | TPT1 inh confirm 27 | RNase T1 counter 41 | Rpn11 confirm inactive | MMP-2 inh inactive | Thrombin inh inactive
Cn1c(=O)c2c(n(C)c1=O)n(C)c(=O)n2C	none (no result: TPT1 inh)
CCCCN1CCCCC1C(=O)Nc1c(C)cc(C)cc1C (stereo not drawn)	none
Cc1ccc(/C=C(\C#N)C(=O)Nc2c(C)cccc2C)s1	Rpn11 inh 85, TPT1 inh 30, CSN inh 35 | TPT1 inh confirm 41 | RNase T1 counter 53 | Rpn11 confirm 96 | MMP-2 inh inactive | Thrombin inh 80
CN(C)/N=C/C=C1\CCC/C(=C/c2cccs2)C1=O	Rpn11 inh 95, TPT1 inh 49 (no result: Myeloid diff MLP) | TPT1 inh confirm 56 | RNase T1 counter 66 | Rpn11 confirm inactive | MMP-2 inh inactive | Thrombin inh inactive
Cc1csc(SCc2nnc(-c3ccc(Cl)cc3)o2)n1	none
Cc1ccc2[nH]c(-c3ccccc3)cc(=O)c2c1	Myeloid diff MLP inconclusive
O=C(NCc1ccccc1Cl)c1csc([C@@H]2C[C@H](O)[C@@H](CO)O2)n1	none (no result: TPT1 inh)
CSc1ccccc1-n1nnnc1SCC(=O)NCc1cccs1	none
CCOC(=O)NC(=O)/C(C#N)=C/c1ccc(N(C)C)cc1	HNF4A DNA FP 56, Rpn11 inh 126, TPT1 inh 99 | TPT1 inh confirm 115 | RNase T1 counter 125 | Rpn11 confirm 117 | MMP-2 inh inactive | Thrombin inh 98
COc1cc(OC)cc(C2=Cc3ccccc3C(CC(=O)c3ccco3)N2c2ccc(-c3ccc(C(N)=O)cc3)cc2)c1 (stereo not drawn)	none (no result: Rpn11 inh, TPT1 inh)
O=C(NCC1CCCO1)c1ccc(NS(=O)(=O)c2cccc([N+](=O)[O-])c2)cc1 (stereo not drawn)	none
Cc1ccc(N=C2NC(=O)/C(=C/c3cccs3)S2)cc1C	Rpn11 inh 99, TPT1 inh 30 | TPT1 inh confirm 46 | RNase T1 counter 59 | Rpn11 confirm 64 | MMP-2 inh inactive | Thrombin inh inactive
O=[N+]([O-])c1ccc(N=Nc2c(O)[nH]c3ccc(F)cc23)cc1	none
O=C1/C(=C\c2cccc(O)c2)SC(=S)N1Cc1ccccc1	none
O=C(NN1C(=O)/C(=C/C=C/c2ccco2)SC1=S)c1ccccc1O	Rpn11 inh 177, TPT1 inh 71 | TPT1 inh confirm 49 | RNase T1 counter 50 | Rpn11 confirm 100 | MMP-2 inh 58 | Thrombin inh 60
O=[N+]([O-])c1ccc(/C=N/Nc2ccnc3cc(Cl)ccc23)o1	Myeloid diff MLP inconclusive, Rpn11 inh 50, TPT1 inh 68 | TPT1 inh confirm 62 | RNase T1 counter 78 | Rpn11 confirm inactive | MMP-2 inh inactive | Thrombin inh inactive
N#Cc1ccccc1Cn1cc(/C=N/Nc2ccc([N+](=O)[O-])cn2)c2ccccc21	Myeloid diff MLP active, Rpn11 inh 60, TPT1 inh 37 | TPT1 inh confirm 82 | RNase T1 counter 89 | Rpn11 confirm inactive | MMP-2 inh inactive | Thrombin inh inactive
COc1ccc(-[n+]2c(C)cc(/C=C3\Sc4ccccc4N3C)cc2C)cc1	HNF4A DNA FP 50, Rpn11 inh 83, TPT1 inh 91 (no result: Myeloid diff MLP) | TPT1 inh confirm 123 | RNase T1 counter 128 | Rpn11 confirm 50 | MMP-2 inh inactive | Thrombin inh inactive
O=C(O)CSc1ncnc2scc(-c3ccc(Br)cc3)c12	Rpn11 inh 51, TPT1 inh 35 | TPT1 inh confirm 46 | RNase T1 counter 55 | Rpn11 confirm inactive | MMP-2 inh inactive | Thrombin inh inactive
COc1ccc(/C=C2\SC(=S)N(CCCC(=O)Nc3ccccc3C(=O)O)C2=O)cc1OC	Rpn11 inh 48, TPT1 inh 39 | TPT1 inh confirm 70 | RNase T1 counter 77 | Rpn11 confirm 88 | MMP-2 inh inactive | Thrombin inh 81
O=c1ccc(S(=O)(=O)N2CCCC2)c[nH]1	none (no result: TPT1 inh)
